Data on 10 molecules can be found in publication PMC5123777 (Biochemistry, 2015).

For orientation: Km means the concentration of substrate that gives half-maximal velocity. Broadly, the kcat is the number of substrate molecules converted per active site and unit of time at saturation. Broadly, the stoichiometry N is a count of units in the complex or per binding partner.

Some results are limits rather than exact numbers.

The target of one data set is OXA-163 (Klebsiella pneumoniae, UniProt Q6XEC0, DEL214-217/S212D). Briefly: Steady-state enzyme kinetics of substrate hydrolysis by OXA-163. The data set is classed as biochemical, Klebsiella pneumoniae and Enterobacter cloacae. To be noted: for Km / kcat: 30°C, 50 mM sodium phosphate pH 7.2, 15 mM sodium bicarbonate. The essentials:
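OXA-163 was purified from induced culture supernatant (0.4 mM IPTG, 23°C, 20 h) by zinc-chelate chromatography and size exclusion, and quantified at A280. Hydrolysis was followed by UV at 260 nm (ceftazidime, cefotaxime), 262 nm (cephalothin), 298 nm (meropenem), or 299 nm (imipenem, doripenem, […]). Data were fitted to Michaelis–Menten; where Vmax was unreachable, kcat/Km came from a first-order fit.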

Data set [1] addresses OXA-163 class D β-lactamase (Klebsiella pneumoniae and Enterobacter cloacae). Briefly: SEC. For orientation: SEC sorts molecules by how far they enter the pores of the column.
The target is the same in data set [2]. The data set is described as follows: crystal structure.
For data set [3] the target is unchanged. Briefly: crystal structure. This is another data set of the same source.
In another data set the target is OXA-48 (Klebsiella pneumoniae, UniProt Q6XEC0). Briefly: Steady-state enzyme kinetics of substrate hydrolysis by OXA-48. The data set is classed as biochemical. The settings on record: for OXA-48 kcat/Km value smaller compared to imipenem: relative to imipenem kcat/Km.
Data set [4] deals with class D β-lactamases (DBLs). To be noted: in vitro; cited from earlier work.
The data set “SEC” concerns the molecule itself. Briefly: SEC.

In the case of `CC(=O)OCC1=C(C(=O)O)N2C(=O)[C@@H](NC(=O)Cc3cccs3)[C@H]2SC1` [Cephalothin, cephalothin], at OXA-163 (OXA-163), the Km stood at 3.4 ± 0.4 µM and the kcat was determined as 1.7 ± 0.1 s⁻¹.

Turning to `C[C@@H](O)[C@H]1C(=O)N2C(C(=O)O)=C(SCCN=CN)C[C@H]12` [Imipenem, imipenem], at OXA-163 (OXA-163), the Michaelis-Menten constant (Km) was 3.6 ± 1 µM and the kcat came to 0.004 ± 0.001 s⁻¹. Besides, the “drop in the catalytic efficiency of OXA-163 in comparison to OXA-48” value on OXA-163 (kcat/Km OXA-48 versus OXA-163) is 820 fold.

As to OXA-163 class D β-lactamase (enzyme), the stoichiometry N in data set [1], in data set [2] and in data set [3] was 2 each time.

In the case of `O=C(Cc1cccs1)N[C@@H]1C(=O)N2C(C(=O)O)=C(/C=C/c3ccc([N+](=O)[O-])cc3[N+](=O)[O-])CS[C@H]12` [Nitrocefin, nitrocefin], on OXA-163 (OXA-163), the Michaelis constant (Km) is 19 ± 8 µM and the kcat was determined as 34 ± 2 s⁻¹.

As for `CO/N=C(\C(=O)N[C@@H]1C(=O)N2C(C(=O)O)=C(COC(C)=O)CS[C@H]12)c1csc(N)n1` [Cefotaxime, cefotaxime], at OXA-163 (OXA-163), the Km was found to be 36 ± 11 µM and the kcat stood at 14 ± 1 s⁻¹.

Consider `C[C@@H](O)[C@H]1C(=O)N2C(C(=O)O)=C(S[C@@H]3CN[C@H](C(=O)N(C)C)C3)[C@H](C)[C@H]12` [Meropenem, meropenem], for which the “OXA-48 kcat/Km value smaller compared to imipenem” value on OXA-48 came out at 53 fold. For the same molecule, on OXA-163 (OXA-163), the Km came to 5.3 ± 0.5 µM and the kcat is 0.021 ± 0.001 s⁻¹.

As for `CC(C)(O/N=C(\C(=O)N[C@@H]1C(=O)N2C(C(=O)[O-])=C(C[n+]3ccccc3)CS[C@H]12)c1csc(N)n1)C(=O)O` [Ceftazidime, ceftazidime], the “hydrolysis by OXA-48 (steady-state kinetics analysis)” value at OXA-48 is “does not hydrolyze”. In addition, at OXA-163 (OXA-163), the “hydrolysis by OXA-163” value is on record as “does hydrolyze” and the Michaelis constant (Km) is greater than 1000 µM.

Regarding `[Cl-].[Na+]` [NaCl, sodium chloride], the “sodium chloride concentration at which most DBLs are fully inhibited” value in data set [4] is listed as 100 mM.

Take `C[C@@H](O)[C@H]1C(=O)N2C(C(=O)O)=C(S[C@@H]3CN[C@H](CNS(N)(=O)=O)C3)[C@H](C)[C@H]12` [Doripenem, doripenem]: the “OXA-48 kcat/Km value smaller compared to imipenem” value at OXA-48 was found to be 56 fold. Further, at OXA-163 (OXA-163), the Km was 5 ± 0.4 µM and the kcat amounted to 0.018 ± 0.001 s⁻¹.

B1: OXA-48 class D β-lactamase (enzyme)
chain: KEWQENKSWNAHFTEHKSQGVVVLWNENKQQGFTNNLKRANQAFLPASTFKIPNSLIALDLGVVKDEHQVFKWDGQTRDIATWNRDHNLITAMKYSVVPVYQEFARQIGEARMSKMLHAFDYGNEDISGNVDSFWLDGGIRISATEQISFLRKLYHNKLHVSERSQRIVKQAMLTEANGDYIIRAKTGYSTRIEPKIGWWVGWVELDDNVWFFAMNMDMPTSDGLGLRQAITKEVLKQEKIIP
With B1, in “SEC”, the “stoichiometry N” value was found to be 2.
